Calls of active or inactive are those of the source. The rule behind the calls is not given here.

For assay [1], the target named is LSD1/CoREST complex (Homo sapiens) (UniProt O60341+Q9UKL0). Nature of the assay: Inhibition of human recombinant KDM1A/CoREST complex expressed in Escherichia coli using mono-methylated H3-K4 peptide containing 21 amino acids as substrate up to 100 uM preincubated for 15 mins followed by substrate addition measured for 12 mins by fluorescence assay. Put shortly: (§1)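 KDM1A/CoREST co-purified from E. coli as separate proteins; 20 nM complex preincubated 15 min at RT with inhibitor, 50 µM Amplex UltraRed and 0.023 µM HRP in 50 mM Tris-HCl pH 8.0, 0.05 mg/ml BSA. Reaction started with 4.5 µM H3K4me1 21-mer peptide. H2O2 release read by fluorescence (ex 510/em 595 nm) for 12 min, aerobic. Tested twice in duplicate; IC50 reported.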
LSD1/CoREST complex (Homo sapiens), sequence (Q9UKL0 whole entry, looked up, other chains not shown): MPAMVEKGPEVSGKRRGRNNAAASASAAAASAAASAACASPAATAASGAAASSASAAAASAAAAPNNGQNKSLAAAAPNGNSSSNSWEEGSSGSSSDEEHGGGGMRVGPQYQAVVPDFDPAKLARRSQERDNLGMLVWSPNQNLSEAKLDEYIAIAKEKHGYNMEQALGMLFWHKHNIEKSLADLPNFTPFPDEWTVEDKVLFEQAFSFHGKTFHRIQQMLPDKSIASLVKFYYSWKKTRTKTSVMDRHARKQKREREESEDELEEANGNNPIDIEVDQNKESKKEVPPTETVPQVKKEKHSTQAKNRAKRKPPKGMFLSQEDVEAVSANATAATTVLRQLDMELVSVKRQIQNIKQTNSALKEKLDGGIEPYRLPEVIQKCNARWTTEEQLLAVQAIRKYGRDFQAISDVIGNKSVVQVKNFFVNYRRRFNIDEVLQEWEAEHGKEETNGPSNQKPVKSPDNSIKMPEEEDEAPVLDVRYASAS

Assay [2] addresses LSD1/CoREST complex (Homo sapiens, UniProt O60341). Description: Inhibition of human recombinant KDM1A/CoREST complex expressed in Escherichia coli using mono-methylated H3-K4 peptide containing 21 amino acids as substrate preincubated for 15 mins followed by substrate addition measured for 12 mins by fluorescence assay. Put shortly:
as §1

As for `O=C1COC[C@]2(C[C@H]2c2ccccc2)N1`, the inhibition result in assay [1] was “inactive”.

On to `O=C1NCCN[C@]12C[C@@H]2c1ccccc1`, for which the inhibition entry in assay [1] was “inactive”.

As for `CC[C@]1(N)C[C@@H]1c1ccccc1Br` (mixture of isomers), the half-inhibitory concentration (IC50) in assay [2] worked out at 0.35 µM.

Regarding `CC[C@]1(N)C[C@@H]1c1ccc(F)cc1` (mixture of isomers), the IC50 in assay [2] is 1.02 µM.

As for `CC[C@]1(N)C[C@@H]1c1cccc(OC)c1` (mixture of isomers), the IC50 in assay [2] amounted to 0.123 µM.

Consider `CC[C@]1(N)C[C@@H]1c1ccc(Cl)cc1` (mixture of isomers), for which the half-maximal inhibitory concentration (IC50) in assay [2] stood at 0.178 µM.

Regarding `CC[C@]1(N)C[C@@H]1c1cccc(F)c1` (mixture of isomers), the 50% inhibitory concentration (IC50) in assay [2] is 0.079 µM.

In the case of `CC[C@]1(N)C[C@@H]1c1ccc(Br)cc1` (mixture of isomers), the IC50 in assay [2] worked out at 0.121 µM.

Turning to `N[C@@]1(CCc2ccccc2)C[C@@H]1c1cccc(Br)c1` (mixture of isomers), the IC50 in assay [2] came to 0.094 µM.

With `N[C@@]1(CCc2ccccc2)C[C@@H]1c1ccc(F)cc1` (mixture of isomers), the IC50 in assay [2] came out at 0.173 µM.

Consider `N[C@@]1(Cc2ccc3ccccc3c2)C[C@@H]1c1ccc(Br)cc1` (mixture of isomers), for which the IC50 in assay [2] was found to be 0.279 µM.

As to `N[C@@]1(Cc2ccccc2)C[C@@H]1c1ccc(Cl)cc1` (mixture of isomers), the half-inhibitory concentration (IC50) in assay [2] stood at 0.23 µM.

On to `N[C@@]1(Cc2ccccc2)C[C@@H]1c1ccc(F)cc1` (mixture of isomers), for which the IC50 in assay [2] came out at 1.05 µM.

On to `N[C@@]1(c2ccccc2)C[C@@H]1c1ccc(Cl)cc1` (mixture of isomers), for which, in assay [2], the IC50 was 0.554 µM.

As to `CC[C@]1(N)C[C@@H]1c1ccccc1Cl` (racemic), the IC50 in assay [2] worked out at 0.258 µM.

Regarding `CC[C@]1(N)C[C@@H]1c1ccc(C(F)(F)F)cc1` (racemic), in assay [2], the half-inhibitory concentration (IC50) was 0.248 µM.

For `CC[C@]1(N)C[C@@H]1c1cccc(C(F)(F)F)c1` (racemic), the half-inhibitory concentration (IC50) in assay [2] turned out to be 0.118 µM.

As for `CC[C@]1(N)C[C@@H]1c1cccc(Cl)c1` (racemic), the IC50 in assay [2] was determined as 0.038 µM.

With `CC[C@]1(N)C[C@@H]1c1cccc(Br)c1` (racemic), in assay [2], the 50% inhibitory concentration (IC50) is 0.031 µM.

With `N[C@@]1(CCc2ccccc2)C[C@@H]1c1ccc(Br)cc1` (racemic), the half-inhibitory concentration (IC50) in assay [2] came to 0.101 µM.

In the case of `N[C@@]1(CCc2ccccc2)C[C@@H]1c1ccc(Cl)cc1` (racemic), the IC50 in assay [2] turned out to be 0.096 µM.

Take `N[C@@]1(Cc2ccc3ccccc3c2)C[C@@H]1c1cccc(Br)c1` (racemic): the half-inhibitory concentration (IC50) in assay [2] stood at 0.251 µM.

Consider `N[C@@]1(Cc2ccc3ccccc3c2)C[C@@H]1c1cccc(Cl)c1` (racemic), for which the IC50 in assay [2] came to 0.158 µM.

For the compound `N[C@@]1(Cc2ccc3ccccc3c2)C[C@@H]1c1ccc(F)cc1` (racemic), the IC50 in assay [2] was found to be 0.642 µM.

`N[C@@]1(Cc2ccc3ccccc3c2)C[C@@H]1c1ccc(Cl)cc1` (racemic): the IC50 in assay [2] amounted to 0.263 µM.

Take `N[C@@]1(Cc2ccccc2)C[C@@H]1c1ccc(Br)cc1` (racemic): the IC50 in assay [2] was 0.187 µM.

Consider `N[C@@]1(c2ccccc2)C[C@@H]1c1ccc(Br)cc1` (racemic), for which the 50% inhibitory concentration (IC50) in assay [2] amounted to 0.047 µM.

Take `CC[C@]1(N)C[C@@H]1c1ccc(OC(F)(F)F)cc1` (racemic): the IC50 in assay [2] stood at 1.16 µM.

Turning to `CC[C@]1(N)C[C@@H]1c1ccc(Br)c(F)c1` (racemic), the IC50 in assay [2] turned out to be 0.035 µM.

`CC[C@]1(N)C[C@@H]1c1ccccc1F` (racemic): in assay [2], the half-inhibitory concentration (IC50) was found to be 0.352 µM.

As usually defined, the IC50 is the point on the concentration scale where inhibition reaches its midpoint.

(Values after ChEMBL document CHEMBL3407462, “Further insights into the SAR of α-substituted cyclopropylamine derivatives as inhibitors of histone demethylase KDM1A” (Eur J Med Chem, 2015).)
